Results on 18 compounds are retold here after ChEMBL document CHEMBL1155279, “1,5-Diaryl-2-ethyl pyrrole derivatives as antimycobacterial agents: design, synthesis, and microbiological evaluation” (Eur J Med Chem, 2009).

Data set [1] has as its system Mycobacterium tuberculosis. Nature of the data set: Antimycobacterial activity against Mycobacterium tuberculosis H37Rv by twofold agar dilution method. Type of data set: functional. The method in brief: (§1)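 Twofold agar dilution in Middlebrook 7H11 agar with 10% OADC (oleic acid, albumin, dextrose). Compounds dissolved in DMSO at 5 mg/mL (one in ethanol at 6 mg/mL), stock, stored cold. MIC determined for each strain. Strains: M. tuberculosis CIP 103471, H37Rv ATCC 27294, rifampicin-resistant ATCC 35838, M. avium CIP 103317.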

Data set [2] is described as follows: Protection index, ratio of MNTD for african green monkey Vero cells to MIC for Mycobacterium tuberculosis CIP 103471. The data set is classed as functional. The method in brief: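 Vero cells exposed to drug; after 72 h of incubation, morphology was checked microscopically. MNTD is the highest concentration with no morphological change. PI = MNTD/MIC, with MIC from twofold agar dilution in Middlebrook 7H11 + 10% OADC against M. tuberculosis CIP 103471.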

The subject of another data set is Mycobacterium avium. The experiment in a line: Antimycobacterial activity against Mycobacterium avium CIP 103317 by twofold agar dilution method. Type of data set: functional. The method in brief:
as §1

The test system of data set [3] is Mycobacterium tuberculosis. Nature of the data set: Antimycobacterial activity against Mycobacterium tuberculosis CIP 103471 by twofold agar dilution method. Type of data set: functional. The essentials:
as §1

A short description of data set [4]: Cytotoxicity against african green monkey Vero cells after 72 hrs. The data set is classed as cell-based. The following applies: chlorocebus sabaeus. The essentials: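 Vero cells exposed to compounds (stocks 5 mg/mL in DMSO; one compound 6 mg/mL in ethanol). After 72 h incubation, cells examined microscopically for morphological changes. Maximum non-toxic dose (MNTD) taken as the highest drug concentration producing no morphological change.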

≈ marks a conversion by molar mass, not a printed value. Bounds are passed on as bounds.

Regarding `Cc1c(CN2CCN(C)CC2)cc(-c2ccc(Cl)cc2)n1-c1ccc(Cl)cc1`, the results for the minimal inhibitory concentration (MIC) (in data set [1]; with Mycobacterium avium; in data set [3]) were 1 µg/mL (≈ 2.41 µM), 0.5 µg/mL (≈ 1.21 µM) and 1 µg/mL (≈ 2.41 µM), respectively. Also, the PI in data set [2] is recorded as 4. In addition, the MNTC at 72 h in data set [4] worked out at 4 µg/mL.
With `Cc1ccc(-c2cc(CN3CCSCC3)c(C)n2-c2ccc(F)cc2)cc1`, the PI in data set [2] is listed as 256. In data set [3], this compound came in with a minimum inhibitory concentration (MIC) of 0.25 µg/mL (≈ 0.657 µM).
In the case of `Cc1c(CN2CCSCC2)cc(-c2ccc(F)cc2)n1-c1ccccc1F`, the PI in data set [2] is 16. In data set [3], the MIC is 0.5 µg/mL (≈ 1.3 µM).
For the compound `Cc1c(CN2CCSCC2)cc(-c2ccc(F)cc2)n1-c1ccccc1`, the PI in data set [2] was 8. The same compound showed a minimal inhibitory concentration (MIC) in data set [3] of 0.5 µg/mL (≈ 1.36 µM).
`Cc1c(CN2CCSCC2)cc(-c2ccccc2)n1-c1ccccc1`: the PI in data set [2] stood at 32. The compound further came in with an MIC in data set [3] of 1 µg/mL (≈ 2.87 µM).
For the compound `CCc1c(CN2CCSCC2)cc(-c2ccc(F)cc2)n1-c1ccccc1F`, the MIC came to 2 µg/mL (≈ 5.02 µM) in data set [1], 8 µg/mL (≈ 20.1 µM) with Mycobacterium avium and 2 µg/mL (≈ 5.02 µM) in data set [3]. For the same compound, the PI in data set [2] is reported as 4. Besides, in data set [4], the MNTC at 72 h amounted to 8 µg/mL.
For `CCc1c(CN2CCSCC2)cc(-c2ccccc2F)n1-c1ccccc1F`, the MIC in data set [1] amounted to 8 µg/mL (≈ 20.1 µM); against Mycobacterium avium, 16 µg/mL (≈ 40.1 µM); in data set [3], 4 µg/mL (≈ 10 µM). Further, the PI in data set [2] is listed as 2. In data set [4], the MNTC at 72 h came out at 8 µg/mL.
As to `Cc1c(CN2CCSCC2)cc(-c2ccccc2)n1-c1ccc(F)cc1`, the PI in data set [2] turned out to be 20. In addition, the lowest concentration to inhibit growth in data set [3] (MIC) was 0.4 µg/mL (≈ 1.09 µM).
Take `CCc1c(CN2CCSCC2)cc(-c2ccc(F)cc2)n1-c1ccc(F)cc1`: the PI in data set [2] is listed as 0.5. In addition, the minimum inhibitory concentration (MIC) (against Mycobacterium avium; in data set [3]) was 16 µg/mL (≈ 40.1 µM) each time. For the same compound, the MNTC at 72 h in data set [4] was 8 µg/mL.
Take `CCc1c(CN2CCSCC2)cc(-c2ccccc2)n1-c1ccccc1`: the MIC in data set [1] was 4 µg/mL (≈ 11 µM); with Mycobacterium avium, 8 µg/mL (≈ 22.1 µM); in data set [3] it was 2 µg/mL (≈ 5.52 µM). The PI in data set [2] was 8. Besides, the MNTC at 72 h in data set [4] was 16 µg/mL.
As for `CCc1c(CN2CCSCC2)cc(-c2ccc(F)cc2)n1-c1ccccc1`, the MIC in data set [1] came out at 1 µg/mL (≈ 2.63 µM); in the data set on Mycobacterium avium, 8 µg/mL (≈ 21 µM); in data set [3], 1 µg/mL (≈ 2.63 µM). Moreover, the PI in data set [2] worked out at 8. Also, the MNTC at 72 h in data set [4] turned out to be 8 µg/mL.
On to `CCc1c(CN2CCN(C)CC2)cc(-c2ccc(Cl)cc2)n1-c1ccc(Cl)cc1`, for which the MIC in data set [1] is 4 µg/mL (≈ 9.34 µM); in the data set with Mycobacterium avium it was 4 µg/mL (≈ 9.34 µM); in data set [3] it was 2 µg/mL (≈ 4.67 µM). Moreover, the PI in data set [2] turned out to be 4. In data set [4], this compound had an MNTC at 72 h of 8 µg/mL.
As for `CCc1c(CN2CCSCC2)cc(-c2ccc(C)cc2)n1-c1ccc(F)cc1`, the values for the minimal inhibitory concentration (MIC) (in data set [1]; with Mycobacterium avium; in data set [3]) were 0.25 µg/mL (≈ 0.634 µM), 16 µg/mL (≈ 40.6 µM) and 0.25 µg/mL (≈ 0.634 µM), respectively. Besides, in data set [2], the PI was more than 512. For the same compound, the MNTC at 72 h in data set [4] was more than 128 µg/mL.
Take `CCc1c(CN2CCSCC2)cc(-c2ccccc2)n1-c1ccc(F)cc1`: the minimum inhibitory concentration (MIC) came to 4 µg/mL (≈ 10.5 µM) in data set [1], 16 µg/mL (≈ 42 µM) in the data set with Mycobacterium avium and 2 µg/mL (≈ 5.26 µM) in data set [3]. Besides, the PI in data set [2] worked out at 8. Besides, the MNTC at 72 h in data set [4] turned out to be 16 µg/mL.
Turning to `Cc1c(CN2CCSCC2)cc(-c2ccccc2F)n1-c1ccccc1F`, the PI in data set [2] turned out to be 32. In data set [3], this compound yielded a minimum inhibitory concentration (MIC) of 1 µg/mL (≈ 2.6 µM).
On to `Cc1c(CN2CCSCC2)cc(-c2ccc(F)cc2)n1-c1ccc(F)cc1`, for which the PI in data set [2] is reported as 8. This compound also displayed an MIC in data set [3] of 1 µg/mL (≈ 2.6 µM).
As for `CO[C@H]1/C=C/O[C@@]2(C)Oc3c(C)c(O)c4c(O)c(c(/C=N/N5CCN(C)CC5)c(O)c4c3C2=O)NC(=O)/C(C)=C\C=C\[C@H](C)[C@H](O)[C@@H](C)[C@@H](O)[C@@H](C)[C@H](OC(C)=O)[C@@H]1C` [RIFAMPIN], the MIC (in data set [1]; with Mycobacterium avium; in data set [3]) was 0.25 µg/mL (≈ 0.304 µM) each time. For the same compound, the PI in data set [2] came out at 256. In data set [4], this compound had an MNTC at 72 h of 64 µg/mL.
Turning to `CN[C@@H]1[C@H](O[C@H]2[C@H](O[C@H]3[C@H](O)[C@@H](O)[C@H](N=C(N)N)[C@@H](O)[C@@H]3N=C(N)N)O[C@@H](C)[C@]2(O)C=O)O[C@@H](CO)[C@H](O)[C@H]1O` [STREPTOMYCIN], the minimum inhibitory concentration (MIC) in data set [1] is 0.5 µg/mL (≈ 0.86 µM); in the data set with Mycobacterium avium it was 8 µg/mL (≈ 13.8 µM); in data set [3] it was 0.5 µg/mL (≈ 0.86 µM). In addition, in data set [2], the PI came to 256. Also, the MNTC at 72 h in data set [4] is 128 µg/mL.
